A selection: hits, their analogues and other compounds. The true share with any hit is near 4.2%.
M18AAP inhibitor – PfM18AAP enzyme inhibition; 1.2% of 290,000 active; inhibition, % at 7.35 µM; AID 1822; recombinant PfM18AAP, H-Glu-NHMec fluorogenic cleavage;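 active = inhibition above the campaign mean inhibition over all tested compounds plus 3 SD, cut at about 28% in these data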;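 also: 0% = plate median of test compound wells and 100% = 2 mM ZnCl2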
SENP1 FRET inh – SENP1 (human) catalytic domain inhibition; recombinant SENP1 catalytic domain, CyPet-SUMO1-YPet FRET cleavage; Q9P0U3; inhibition, % at 10 µM; 0.21% of 360,000 active; AID 624204;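 active = inhibition at least 30% at 10 µM, raw YFP signal under a set limit, fluorescence ratio 0.5 to 1.5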;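 also: 0% = enzyme with DMSO and 100% = no enzyme wells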
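Assay system – human recombinant His6-tagged SENP1 catalytic domain enzyme · Input – SENP1 enzyme, 20 pM final · Buffer or medium – Tris pH 8 buffer plus EDTA, NaCl, BME, BSA, NP40, catalase · Schedule – 50 min reaction at room temperature · Technique – FRET read of cyan and yellow fluorescence · Control set – no-enzyme wells low, DMSO-plus-enzyme wells high control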
AHR act – human AHR activation. 2.5% of 320,000 active. P35869. activation, % at 5 µM. AHR-responsive luciferase reporter cells, luminescence; in the data active = activation above about 47%;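 also: 0% = vehicle wells and 100% = reference agonist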
Target sequence (P35869 whole entry, looked up): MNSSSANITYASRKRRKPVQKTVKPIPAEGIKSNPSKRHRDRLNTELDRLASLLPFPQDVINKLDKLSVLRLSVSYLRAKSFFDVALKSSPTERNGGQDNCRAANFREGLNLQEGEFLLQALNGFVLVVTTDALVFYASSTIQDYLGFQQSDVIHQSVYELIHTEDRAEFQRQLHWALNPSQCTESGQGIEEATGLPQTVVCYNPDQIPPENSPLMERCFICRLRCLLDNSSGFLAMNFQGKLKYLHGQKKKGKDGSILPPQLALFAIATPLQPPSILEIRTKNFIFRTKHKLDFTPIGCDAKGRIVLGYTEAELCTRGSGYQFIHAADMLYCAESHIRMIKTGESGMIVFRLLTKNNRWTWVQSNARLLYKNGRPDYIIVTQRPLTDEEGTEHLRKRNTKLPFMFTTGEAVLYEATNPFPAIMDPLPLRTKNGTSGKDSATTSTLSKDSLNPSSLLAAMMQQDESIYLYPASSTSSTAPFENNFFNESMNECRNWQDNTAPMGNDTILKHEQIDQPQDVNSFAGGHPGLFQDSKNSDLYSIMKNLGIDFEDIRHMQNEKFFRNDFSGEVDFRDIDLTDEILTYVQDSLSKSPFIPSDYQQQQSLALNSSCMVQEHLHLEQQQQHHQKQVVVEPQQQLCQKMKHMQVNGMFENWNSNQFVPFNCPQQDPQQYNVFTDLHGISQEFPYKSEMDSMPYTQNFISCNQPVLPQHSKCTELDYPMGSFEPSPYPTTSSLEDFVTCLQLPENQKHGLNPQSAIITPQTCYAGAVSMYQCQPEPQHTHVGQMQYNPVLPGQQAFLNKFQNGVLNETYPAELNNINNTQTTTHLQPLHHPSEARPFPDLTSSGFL
FXN GAA850 act – increases GAA850 frataxin promoter reporter activity; AID 540364; activation, % at 6 µM; 0.56% of 360,000 active; HEK293 lucGAA850 FXN promoter luciferase reporter, 24 h; percent of 10 µM SAHA response;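 active = activation above the average of all compounds screened plus 3 SD, cutoff fixed separately per campaign, cut at about 7.5% in these data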;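 also: 0% = DMSO wells and 100% = 10 µM SAHA wells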
HDAC3 inh – human HDAC3 inhibition | O15379 | recombinant HDAC3, fluorogenic peptide/trypsin coupled, fluorescence | inhibition, % at 8.3 µM | 0.15% of 320,000 active | AID 2718; in the data active = inhibition above about 26%, passing the limit was not always enough
Fh CTSL1 inh – counter-screen for PFM18AAP inhibitors: inhibitors of F. hepatica cathepsin L1; recombinant F. hepatica cathepsin L1, Z-Leu-Arg-MCA fluorescence; inhibition, % at 5.96 µM; 0.49% of 300,000 active;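 active = inhibition above the mean of all tested compounds plus 3 SD, set per screening campaign, cut at about 17% in these data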;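 also: 0% = plate median of test compound wells and 100% = 1 µM Z-Phe-Ala-diazomethylketone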
AHR act confirm – confirmation of human aryl hydrocarbon receptor activators; shares compounds with AHR act; human cells, AHR-responsive luciferase reporter, luminescence; activation, % at 9 µM; 87% of 2,300 active; AID 2845; in the data active = activation above about 49%;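 also: HepG2 hepatoma cells carrying a DRE-driven firefly luciferase reporter; 0% = vehicle wells and 100% = reference agonist wells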
PXR act counter – activates human PXR in AHR activator counter-screen; shares compounds with AHR act; cell-based PXR reporter, luciferase luminescence; AID 434939; activation, % at 11.6 µM; 88% of 2,300 active; in the data active = activation above about 11%;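 also: human hepatoma DPX-2 cells expressing full-length human PXR; 0% = DMSO and 100% = reference agonist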
* marks the source's active call; other numbers are inactive results; ? = inconclusive; . = no result given.

SMILES	M18AAP inhibitor	SENP1 FRET inh	AHR act	FXN GAA850 act	HDAC3 inh	Fh CTSL1 inh	AHR act confirm	PXR act counter
Cc1noc(C)c1COc1ccccc1C(=O)N(C)Cc1ccco1	.	-3	0	-1	-4	.	.	.
CC(=O)C1=C(O)C(=O)N(c2nccs2)C1c1ccc(Br)cc1 (centres undefined)	7	-14	171*	2	5	-5	43	9
O=C1c2ccccc2C(=O)N1CCOc1ccccc1	1	1	97*	2	1	4	167*	21*
Fc1ccc(/C=N/NC(=S)Nc2cccnc2)cc1F	12	0	99*	2	9	1	92*	14*
FC(F)(F)c1nnc(-c2ccccc2)nc1N1CCCC1	-1	-1	85*	1	1	2	131*	52*
Cc1ccc(C)c(NC(=O)c2ccc3ccccc3n2)c1	-2	2	41	4	0	5	.	.
O=c1[nH]c(/C=C/c2ccccc2OC(F)F)nc2c1cnn2-c1ccccc1	3	-32	85*	1	-14	4	16	33*
Cn1c2ccccc2c(=O)c2ccc(C#Cc3ccccn3)cc21	22	.	4	.	-16	2	.	.
CON/C=C(\C=Nc1ccc(Cl)cc1)c1ncc(C(F)(F)F)cc1Cl	-5	-4	112*	0	3	2	93*	14*
COC(=O)c1sc2ccccc2c1NC(=O)c1ccc(S(=O)(=O)N2CC(C)CC(C)C2)cc1 (centres undefined)	-10	1	1	1	2	-2	.	.
Cc1ccccc1OC(C)C(=O)Nc1ccc2c(c1)OCO2 (centres undefined)	1	-3	102*	0	5	11	51*	36*
CCOC(=O)c1c2ccc(OCC(=O)NN)cc2n2ccccc12	8	-28	86*	-2	-33	3	90*	12*
O=C(Nc1nc(-c2ccco2)c(-c2ccco2)s1)C1CCC1	16	-9	106*	3	1	0	91*	25*
Cn1c(=O)n(CCc2ccccc2)c2ccccc21	1	0	125*	2	-11	-4	111*	40*
Cc1ccc(-c2nc(SCC(=O)NCC3CCCO3)c(-c3ccc(Cl)cc3)[nH]2)cc1 (centres undefined)	0	2	86*	0	?	-4	73*	73*
COc1ccccc1NC(=O)c1nc[nH]c1C(=O)Nc1ccccc1OC	1	1	108*	-1	3	5	53*	19*
c1cc2c(cc1CNc1ccc(N3CCOCC3)cc1)OCO2	.	-1	6	2	2	.	.	.
CN(C(=O)c1cccc(NC(=O)Cc2cccc(NC(=O)C3CCN(C(=O)C4CCCCC4)CC3)c2)c1)C1CC1	.	0	.	-2	.	.	.	.
CCc1nc2ccc(C(=O)Nc3ccc(OC)c(OC)c3)cn2c1N(C)CCC(C)C	.	-2	.	0	.	.	.	.
O=c1cc(-c2ccccc2)[nH]c2cc(Cl)ccc12	-3	0	96*	1	-8	2	64*	23*
CCOc1ccc(N2CC(C(=O)Nc3ccccc3N3CCCC3)CC2=O)cc1 (centres undefined)	6	-2	7	2	3	1	.	.
CS(=O)(=O)c1nc(S(=O)(=O)c2ccc(Cl)cc2)c(NCCCn2ccnc2)s1	-3	2	6	0	2	0	.	.
Cc1c(C2(O)CCCCC2)[nH]c2ccc(C(F)(F)F)cc12	.	0	80*	-3	12	.	81*	44*
Cc1nc(N2N=C3/C(=C/c4ccc(F)cc4)CCCC3C2c2ccc(F)cc2)sc1C(=O)N(C)C (centres undefined)	-11	-23	92*	-3	.	2	93*	115*
C[C@@H]1CN([C@@H](C)CO)C(=O)CCCn2nncc2CO[C@H]1CN(C)S(=O)(=O)c1ccc(Oc2ccccc2)nc1	.	3	.	0	.	.	.	.
SMILES	M18AAP inhibitor	SENP1 FRET inh	AHR act	FXN GAA850 act	HDAC3 inh	Fh CTSL1 inh	AHR act confirm	PXR act counter
COc1cc(NC(=O)c2cc(C3CC3)on2)c(OC)cc1Cl	-1	1	95*	0	.	-1	110*	14*
Cn1c(CNc2ccc(Cl)cc2)nc2ccccc21	-10	4	87*	3	-5	-19	139*	36*
CCc1ccccc1Nc1nc(-c2cccnc2)cs1	0	0	7	3	0	1	.	.
CN(C)S(=O)(=O)c1cccc(C(=O)Nc2cc(Cl)ccc2O)c1	14	4	84*	3	12	-2	46	90*
CC(C)(C)OC(=O)C[C@@H]1C/C=C\C[C@@H](CC(=O)NCCO)C(=O)N2CCC[C@H]2COC1=O	.	1	1	2	4	.	.	.
O=[N+]([O-])c1ccc(/C=N/NC(=S)Nc2ccccc2F)o1	14	-7	10	3	3	3	.	.
CCc1ccc(S(=O)(=O)/N=C2\C=CC(=O)c3ccccc32)cc1	-8	.	112*	.	3	-2	93*	164*
O=C1C(Cl)=C(Nc2ccc(O)cc2)C(=O)c2ccccc21	-4	1	132*	-3	.	0	112*	.
C#CCn1cc(/C=N/NC(=O)COc2cccc3cccnc23)c2ccccc21	1	-12	103*	3	1	-3	63*	.
COc1ccccc1OCc1nn[nH]n1	0	3	7	1	3	-2	.	.
CC(C)C[C@H]1CN(CCCC[C@@H]2CNC(=O)C(=O)N2CCc2ccccc2)C(=O)C(=O)N1CCc1ccc(O)cc1	.	3	.	.	.	.	.	.
O=C(Nc1nc2ccccc2s1)c1ccc(OCC2CCCO2)cc1 (centres undefined)	0	0	112*	-2	7	5	69*	8
CON/C=C(\C=Nc1ccc(C(F)(F)F)cc1)c1ncc(C(F)(F)F)cc1Cl	6	-11	108*	1	-10	2	103*	31*
Cc1nc2cc(NCc3nc4ccccc4n3Cc3ccccc3)ccc2n1C	-2	-18	27	-13	-6	-5	.	.
O=C(/C=C/c1ccccc1[N+](=O)[O-])Nc1cccnc1	0	0	145*	1	6	-3	83*	33*
O=C(C1CCC(=O)N(C2CCCC2)C1)N1CCN(Cc2cccc(F)c2)CC1 (centres undefined)	2	-1	0	1	4	5	.	.
O=C(NC1CCCC1)C(c1ccccc1)n1c(-c2ccc3c(c2)CCO3)nc2ccccc21 (centres undefined)	.	1	.	.	.	.	.	.
COc1ccc(-c2nc3ccccc3c(=O)[nH]2)cc1	0	0	110*	4	-2	1	106*	23*
